Assay results reported in ChEMBL document CHEMBL1153726, “Synthesis and anticancer activity of sclerophytin-inspired hydroisobenzofurans” (Bioorg Med Chem Lett, 2009).

What was measured:
[1] = Antitumor activity against human KB3 cells after 96 hrs by MTT assay; format: functional, cell-based; conditions: KB3, 96 h
Outline: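 Human KB-3 carcinoma cells exposed to increasing compound concentrations; viability read by MTT colorimetric assay after 96 h. Values are means of triplicate assays, expressed relative to untreated controls.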

ACHN = experiment: Growth inhibition of human ACHN cells at 10 uM after 96 hrs by MTT assay; format: functional; design: scale not given: the % may be the effect or the level left
[2] = Growth inhibition of human Hs 578T cells at 10 uM after 96 hrs by MTT assay; format: functional; design: scale not given: the % may be the effect or the level left
SR = experiment: Growth inhibition of human SR cells at 10 uM after 96 hrs by MTT assay; format: functional; design: scale not given: the % may be the effect or the level left
SK-OV-3 = experiment: Growth inhibition of human SKOV3 cells at 10 uM after 96 hrs by MTT assay; format: functional; design: scale not given: the % may be the effect or the level left
SNB-19 = experiment: Growth inhibition of human SNB19 cells at 10 uM after 96 hrs by MTT assay; format: functional; design: scale not given: the % may be the effect or the level left
NCI-H226 = experiment: Growth inhibition of human NCI-H226 cells at 10 uM after 96 hrs by MTT assay; format: functional; design: scale not given: the % may be the effect or the level left
RXF 393 = experiment: Growth inhibition of human RXF393 cells at 10 uM after 96 hrs by MTT assay; format: functional; design: scale not given: the % may be the effect or the level left
MDA-MB-468 = experiment: Growth inhibition of human MDA-MB-468 cells at 10 uM after 96 hrs by MTT assay; format: functional; design: scale not given: the % may be the effect or the level left
[3] = Growth inhibition of human RPMI8266 cells at 10 uM after 96 hrs by MTT assay; format: functional; design: scale not given: the % may be the effect or the level left
KM12 = experiment: Growth inhibition of human KM12 cells at 10 uM after 96 hrs by MTT assay; format: functional; design: scale not given: the % may be the effect or the level left
SK-MEL-28 = experiment: Growth inhibition of human SK-MEL-28 cells at 10 uM after 96 hrs by MTT assay; format: functional; design: scale not given: the % may be the effect or the level left
MOLT-4 = experiment: Growth inhibition of human MOLT4 cells at 10 uM after 96 hrs by MTT assay; format: functional; design: scale not given: the % may be the effect or the level left
UACC-257 = experiment: Growth inhibition of human UACC257 cells at 10 uM after 96 hrs by MTT assay; format: functional; design: scale not given: the % may be the effect or the level left
Malme-3M = experiment: Growth inhibition of human MALME-3M cells at 10 uM after 96 hrs by MTT assay; format: functional; design: scale not given: the % may be the effect or the level left
NCI-H522 = experiment: Growth inhibition of human NCI-H522 cells at 10 uM after 96 hrs by MTT assay; format: functional; design: scale not given: the % may be the effect or the level left
MDA-MB-435 = experiment: Growth inhibition of human MDA-MB-435 cells at 10 uM after 96 hrs by MTT assay; format: functional; design: scale not given: the % may be the effect or the level left
UO-31 = experiment: Growth inhibition of human UO31 cells at 10 uM after 96 hrs by MTT assay; format: functional; design: scale not given: the % may be the effect or the level left
HCT-116 = experiment: Growth inhibition of human HCT116 cells at 10 uM after 96 hrs by MTT assay; format: functional; design: scale not given: the % may be the effect or the level left
LOX IMVI = experiment: Growth inhibition of human LOXIMVI cells at 10 uM after 96 hrs by MTT assay; format: functional; design: scale not given: the % may be the effect or the level left
OVCAR-8 = experiment: Growth inhibition of human OVCAR8 cells at 10 uM after 96 hrs by MTT assay; format: functional; design: scale not given: the % may be the effect or the level left
NCI-H23 = experiment: Growth inhibition of human NCI-H23 cells at 10 uM after 96 hrs by MTT assay; format: functional; design: scale not given: the % may be the effect or the level left
SF-268 = experiment: Growth inhibition of human SF268 cells at 10 uM after 96 hrs by MTT assay; format: functional; design: scale not given: the % may be the effect or the level left
PC-3 = experiment: Growth inhibition of human PC3 cells at 10 uM after 96 hrs by MTT assay; format: functional; design: scale not given: the % may be the effect or the level left
OVCAR-5 = experiment: Growth inhibition of human OVCAR5 cells at 10 uM after 96 hrs by MTT assay; format: functional; design: scale not given: the % may be the effect or the level left
M14 = experiment: Growth inhibition of human M14 cells at 10 uM after 96 hrs by MTT assay; format: functional; design: scale not given: the % may be the effect or the level left
BT-549 = experiment: Growth inhibition of human BT549 cells at 10 uM after 96 hrs by MTT assay; format: functional; design: scale not given: the % may be the effect or the level left
SNB-75 = experiment: Growth inhibition of human SNB75 cells at 10 uM after 96 hrs by MTT assay; format: functional; design: scale not given: the % may be the effect or the level left
OVCAR-4 = experiment: Growth inhibition of human OVCAR4 cells at 10 uM after 96 hrs by MTT assay; format: functional; design: scale not given: the % may be the effect or the level left
SK-MEL-5 = experiment: Growth inhibition of human SK-MEL-5 cells at 10 uM after 96 hrs by MTT assay; format: functional; design: scale not given: the % may be the effect or the level left
HT-29 = experiment: Growth inhibition of human HT-29 cells at 10 uM after 96 hrs by MTT assay; format: functional; design: scale not given: the % may be the effect or the level left
HL-60(TB) = experiment: Growth inhibition of human HL-60(TB) cells at 10 uM after 96 hrs by MTT assay; format: functional; design: scale not given: the % may be the effect or the level left
SF-295 = experiment: Growth inhibition of human SF295 cells at 10 uM after 96 hrs by MTT assay; format: functional; design: scale not given: the % may be the effect or the level left
U-251 = experiment: Growth inhibition of human U251 cells at 10 uM after 96 hrs by MTT assay; format: functional; design: scale not given: the % may be the effect or the level left
MDA-MB-231 = experiment: Growth inhibition of human MDA-MB-231 cells at 10 uM after 96 hrs by MTT assay; format: functional; design: scale not given: the % may be the effect or the level left
COLO 205 = experiment: Growth inhibition of human COLO205 cells at 10 uM after 96 hrs by MTT assay; format: functional; design: scale not given: the % may be the effect or the level left
SF-539 = experiment: Growth inhibition of human SF539 cells at 10 uM after 96 hrs by MTT assay; format: functional; design: scale not given: the % may be the effect or the level left
HOP-92 = experiment: Growth inhibition of human HOP92 cells at 10 uM after 96 hrs by MTT assay; format: functional; design: scale not given: the % may be the effect or the level left
NCI/ADR-RES = experiment: Growth inhibition of human NCI/ADR-RES cells at 10 uM after 96 hrs by MTT assay; format: functional; design: scale not given: the % may be the effect or the level left
UACC-62 = experiment: Growth inhibition of human UACC62 cells at 10 uM after 96 hrs by MTT assay; format: functional; design: scale not given: the % may be the effect or the level left
HCT-15 = experiment: Growth inhibition of human HCT15 cells at 10 uM after 96 hrs by MTT assay; format: functional; design: scale not given: the % may be the effect or the level left
A498 = experiment: Growth inhibition of human A498 cells at 10 uM after 96 hrs by MTT assay; format: functional; design: scale not given: the % may be the effect or the level left
786-0 = experiment: Growth inhibition of human 786-0 cells at 10 uM after 96 hrs by MTT assay; format: functional; design: scale not given: the % may be the effect or the level left
HCC 2998 = experiment: Growth inhibition of human HCC2998 cells at 10 uM after 96 hrs by MTT assay; format: functional; design: scale not given: the % may be the effect or the level left
SK-MEL-2 = experiment: Growth inhibition of human SK-MEL-2 cells at 10 uM after 96 hrs by MTT assay; format: functional; design: scale not given: the % may be the effect or the level left
DU-145 = experiment: Growth inhibition of human DU145 cells at 10 uM after 96 hrs by MTT assay; format: functional; design: scale not given: the % may be the effect or the level left
SN12C = experiment: Growth inhibition of human SN12C cells at 10 uM after 96 hrs by MTT assay; format: functional; design: scale not given: the % may be the effect or the level left
SW-620 = experiment: Growth inhibition of human SW620 cells at 10 uM after 96 hrs by MTT assay; format: functional; design: scale not given: the % may be the effect or the level left
TK-10 = experiment: Growth inhibition of human TK10 cells at 10 uM after 96 hrs by MTT assay; format: functional; design: scale not given: the % may be the effect or the level left
T47D = experiment: Growth inhibition of human T47D cells at 10 uM after 96 hrs by MTT assay; format: functional; design: scale not given: the % may be the effect or the level left
IGROV-1 = experiment: Growth inhibition of human IGROV1 cells at 10 uM after 96 hrs by MTT assay; format: functional; design: scale not given: the % may be the effect or the level left
NCI-H460 = experiment: Growth inhibition of human NCI-H460 cells at 10 uM after 96 hrs by MTT assay; format: functional; design: scale not given: the % may be the effect or the level left
HOP-62 = experiment: Growth inhibition of human HOP62 cells at 10 uM after 96 hrs by MTT assay; format: functional; design: scale not given: the % may be the effect or the level left
NCI-H322M = experiment: Growth inhibition of human NCI-H322M cells at 10 uM after 96 hrs by MTT assay; format: functional; design: scale not given: the % may be the effect or the level left
K562 = experiment: Growth inhibition of human K562 cells at 10 uM after 96 hrs by MTT assay; format: functional; design: scale not given: the % may be the effect or the level left
CCRF-CEM = experiment: Growth inhibition of human CCRF-CEM cells at 10 uM after 96 hrs by MTT assay; format: functional; design: scale not given: the % may be the effect or the level left
A549 = experiment: Growth inhibition of human A549 cells at 10 uM after 96 hrs by MTT assay; format: functional; design: scale not given: the % may be the effect or the level left
MCF7 = experiment: Growth inhibition of human MCF7 cells at 10 uM after 96 hrs by MTT assay; format: functional; design: scale not given: the % may be the effect or the level left
OVCAR-3 = experiment: Growth inhibition of human OVCAR-3 cells at 10 uM after 96 hrs by MTT assay; format: functional; design: scale not given: the % may be the effect or the level left
EKVX = experiment: Growth inhibition of human EKVX cells at 10 uM after 96 hrs by MTT assay; format: functional; design: scale not given: the % may be the effect or the level left

## C=C(C)[C@H]1CC(=O)C(C)=C2[C@@H](C(=O)OCC)O[C@@H](c3ccccc3Br)[C@@H]21
[1]
  IC50: 70 µM

## C=C(C)[C@H]1CC=C(C)C2=CO[C@@H](c3ccccc3Br)[C@@H]21
[1]
  IC50: 4 µM

## C=C(C)[C@H]1CC=C(C)[C@H]2[C@@H]1[C@H](c1ccccc1Br)O[C@@H]2C(=O)OCC
[1]
  IC50: > 100 µM

## C=C(C)[C@H]1CC=C(C)[C@@]2(O)[C@@H]1[C@H](c1ccccc1Br)O[C@@H]2C(=O)OCC
[1]
  IC50: 20 µM

## C=C(C)[C@H]1CC(=O)C(C)=C2[C@@H](C(=O)OCC)O[C@@H](c3ccc(Cl)cc3Cl)[C@@H]21
ACHN
  Activity: 89.8%
[2]
  Activity: 78.32%
SR
  Activity: 12.69%
SK-OV-3
  Activity: 103.67%
SNB-19
  Activity: 89.23%
NCI-H226
  Activity: 81.04%
RXF 393
  Activity: 69.05%
MDA-MB-468
  Activity: 13.57%
[3]
  Activity: -4.6%
KM12
  Activity: 63.13%
SK-MEL-28
  Activity: 98.82%
MOLT-4
  Activity: 17.98%
UACC-257
  Activity: 51.65%
Malme-3M
  Activity: 84.13%
NCI-H522
  Activity: 9.23%
MDA-MB-435
  Activity: 48.5%
UO-31
  Activity: 121.05%
HCT-116
  Activity: 42.99%
LOX IMVI
  Activity: 66.98%
OVCAR-8
  Activity: 81.47%
NCI-H23
  Activity: 65.8%
SF-268
  Activity: 78.47%
PC-3
  Activity: 44.34%
OVCAR-5
  Activity: 119.16%
M14
  Activity: 78.49%
BT-549
  Activity: 41.32%
SNB-75
  Activity: 50.59%
OVCAR-4
  Activity: 65.97%
SK-MEL-5
  Activity: 52.4%
HT-29
  Activity: 66.3%
HL-60(TB)
  Activity: -31.34%
SF-295
  Activity: 88.75%
U-251
  Activity: 53.44%
MDA-MB-231
  Activity: 76.61%
COLO 205
  Activity: 94.54%
SF-539
  Activity: 76.69%
HOP-92
  Activity: 49.8%
NCI/ADR-RES
  Activity: 74.31%
UACC-62
  Activity: 45.44%
[1]
  IC50: 3 µM
HCT-15
  Activity: 71.15%
A498
  Activity: 82.29%
786-0
  Activity: 84.02%
HCC 2998
  Activity: 107.11%
SK-MEL-2
  Activity: 39.43%
DU-145
  Activity: 83.07%
SN12C
  Activity: 94.13%
SW-620
  Activity: 72.54%
TK-10
  Activity: 98.26%
T47D
  Activity: 40.94%
IGROV-1
  Activity: 80.84%
NCI-H460
  Activity: 58.73%
HOP-62
  Activity: 84.64%
NCI-H322M
  Activity: 92.62%
K562
  Activity: 25.32%
CCRF-CEM
  Activity: 19.48%
A549
  Activity: 41.04%
MCF7
  Activity: 62.06%
OVCAR-3
  Activity: 72.74%
EKVX
  Activity: 69.98%
